The source of these data is ChEMBL document CHEMBL3124838, “Discovery of 6-aryl-azabenzimidazoles that inhibit the TBK1/IKK-ε kinases” (Bioorg Med Chem Lett, 2014).

Test [1] deals with T1, Phosphatidylinositol 5-phosphate 4-kinase type-2 alpha (Homo sapiens) (UniProt P48426).
T1 sequence (whole entry): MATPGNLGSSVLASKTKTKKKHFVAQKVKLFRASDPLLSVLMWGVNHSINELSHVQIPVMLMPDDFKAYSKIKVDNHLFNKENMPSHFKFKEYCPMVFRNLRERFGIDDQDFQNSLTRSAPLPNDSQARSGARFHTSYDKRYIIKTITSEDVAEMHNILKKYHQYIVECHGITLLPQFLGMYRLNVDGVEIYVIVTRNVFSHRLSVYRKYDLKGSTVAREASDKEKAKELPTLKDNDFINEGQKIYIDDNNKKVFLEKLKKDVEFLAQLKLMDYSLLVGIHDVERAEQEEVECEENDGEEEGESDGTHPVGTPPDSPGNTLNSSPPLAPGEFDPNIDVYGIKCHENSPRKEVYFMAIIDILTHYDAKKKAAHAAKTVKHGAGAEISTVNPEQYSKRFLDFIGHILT
The test is described as follows: Inhibition of human PIP4K2alpha assessed as residual activity at 1 uM relative to control.

Test [2] deals with Fibroblast growth factor receptor 2 (Homo sapiens) (UniProt P21802). The test is described as follows: Inhibition of human FGFR2 assessed as residual activity at 1 uM relative to control.
Chain of Fibroblast growth factor receptor 2 (Homo sapiens) (P21802 22-821 limits assumed): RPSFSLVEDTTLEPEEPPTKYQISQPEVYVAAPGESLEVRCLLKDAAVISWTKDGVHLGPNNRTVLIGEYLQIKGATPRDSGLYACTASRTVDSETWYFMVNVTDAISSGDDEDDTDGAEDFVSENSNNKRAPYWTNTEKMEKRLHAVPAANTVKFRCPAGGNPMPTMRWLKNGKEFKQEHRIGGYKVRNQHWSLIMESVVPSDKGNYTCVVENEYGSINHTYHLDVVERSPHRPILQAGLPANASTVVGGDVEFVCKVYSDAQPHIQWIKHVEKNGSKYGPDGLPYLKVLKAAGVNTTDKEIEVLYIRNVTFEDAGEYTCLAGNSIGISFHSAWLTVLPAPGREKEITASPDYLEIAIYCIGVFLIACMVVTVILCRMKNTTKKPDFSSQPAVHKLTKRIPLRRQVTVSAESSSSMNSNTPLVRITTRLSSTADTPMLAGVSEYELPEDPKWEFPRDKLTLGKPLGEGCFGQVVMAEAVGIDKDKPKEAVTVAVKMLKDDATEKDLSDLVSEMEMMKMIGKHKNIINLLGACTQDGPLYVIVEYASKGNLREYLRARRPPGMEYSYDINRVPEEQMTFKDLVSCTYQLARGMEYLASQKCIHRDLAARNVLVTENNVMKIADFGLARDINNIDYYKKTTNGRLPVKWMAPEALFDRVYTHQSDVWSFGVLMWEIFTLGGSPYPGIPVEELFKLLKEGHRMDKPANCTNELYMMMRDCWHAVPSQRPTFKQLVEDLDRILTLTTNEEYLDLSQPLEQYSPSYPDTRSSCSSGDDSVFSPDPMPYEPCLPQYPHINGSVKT
Test [3] concerns the target PI3-kinase p110-alpha/p85-alpha (Homo sapiens) (UniProt P27986+P42336). Nature of the test: Inhibition of human PI3K p110alpha/p85alpha assessed as residual activity at 1 uM relative to control. The test is classed as protein-complex assay.
Test [4] deals with CDK6/cyclin D3 (Homo sapiens) (UniProt P30281+Q00534). The test is described as follows: Inhibition of human CDK6/cyclin D3 assessed as residual activity at 1 uM relative to control. The test is classed as protein-complex assay.
For test [5], the target named is Serine/threonine-protein kinase mTOR (Homo sapiens) (UniProt P42345). Nature of the test: Inhibition of human mTOR assessed as residual activity at 1 uM relative to control.
For test [6], the target named is T2, Inhibitor of nuclear factor kappa-B kinase subunit epsilon (Homo sapiens, UniProt Q14164).
T2 sequence (Q14164 whole entry): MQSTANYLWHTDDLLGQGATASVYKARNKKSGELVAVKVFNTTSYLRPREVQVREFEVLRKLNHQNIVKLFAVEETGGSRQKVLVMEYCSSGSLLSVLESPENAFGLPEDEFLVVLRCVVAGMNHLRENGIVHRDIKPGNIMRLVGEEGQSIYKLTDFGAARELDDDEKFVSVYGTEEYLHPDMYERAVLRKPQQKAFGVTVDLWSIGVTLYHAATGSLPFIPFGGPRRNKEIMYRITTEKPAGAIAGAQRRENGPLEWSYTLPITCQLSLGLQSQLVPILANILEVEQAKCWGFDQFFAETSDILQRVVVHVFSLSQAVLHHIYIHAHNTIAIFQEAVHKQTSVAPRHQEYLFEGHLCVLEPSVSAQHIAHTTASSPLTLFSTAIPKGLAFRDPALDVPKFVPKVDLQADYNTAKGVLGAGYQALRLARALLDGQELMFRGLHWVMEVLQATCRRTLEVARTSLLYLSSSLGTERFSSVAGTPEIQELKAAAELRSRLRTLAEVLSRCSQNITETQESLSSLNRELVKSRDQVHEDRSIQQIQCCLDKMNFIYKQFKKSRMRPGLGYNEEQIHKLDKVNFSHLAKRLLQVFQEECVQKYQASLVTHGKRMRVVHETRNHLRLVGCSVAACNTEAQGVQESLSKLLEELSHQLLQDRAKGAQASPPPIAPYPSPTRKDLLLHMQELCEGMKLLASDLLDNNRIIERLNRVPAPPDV
Nature of the test: Inhibition of IKK-epsilon (unknown origin) using 5FAM-AKELDQGSLCTpSFVGTLQ-NH2 as substrate by microfluidic mobility shift assay. In short, it runs like this: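 Recombinant IKK-ε (4 nM) in HEPES buffer with 1.5 µM 5FAM-labelled peptide substrate, ATP at its K_M, and 10 mM MgCl2. The 10-point titration used half-log serial dilutions. Reactions ran at room temperature for a set time, were quenched with EDTA-containing HEPES, and were read by microfluidic mobility shift. Percent inhibition came from the ratio of phosphorylated to total peptide.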

Test [7] deals with T3, cGMP-dependent protein kinase 1 (Homo sapiens) (UniProt Q13976).
T3 sequence (whole entry): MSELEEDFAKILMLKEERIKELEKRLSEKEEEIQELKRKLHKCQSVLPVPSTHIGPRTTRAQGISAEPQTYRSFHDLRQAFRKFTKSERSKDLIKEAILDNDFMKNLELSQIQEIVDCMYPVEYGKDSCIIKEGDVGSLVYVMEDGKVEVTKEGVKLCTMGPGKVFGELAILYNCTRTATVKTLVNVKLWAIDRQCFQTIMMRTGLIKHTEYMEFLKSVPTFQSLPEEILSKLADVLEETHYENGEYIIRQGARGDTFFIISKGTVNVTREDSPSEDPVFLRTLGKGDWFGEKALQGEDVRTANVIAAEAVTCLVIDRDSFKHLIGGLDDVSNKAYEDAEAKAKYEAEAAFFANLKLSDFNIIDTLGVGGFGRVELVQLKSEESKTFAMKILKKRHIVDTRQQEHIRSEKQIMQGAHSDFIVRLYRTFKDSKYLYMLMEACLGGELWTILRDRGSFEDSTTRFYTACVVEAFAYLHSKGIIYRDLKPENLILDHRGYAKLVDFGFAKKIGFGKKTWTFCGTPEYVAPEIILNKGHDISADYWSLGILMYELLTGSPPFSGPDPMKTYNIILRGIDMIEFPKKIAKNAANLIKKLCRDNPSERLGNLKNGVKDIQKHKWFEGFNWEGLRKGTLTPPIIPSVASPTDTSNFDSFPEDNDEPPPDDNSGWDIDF
The test is described as follows: Inhibition of human PKG1alpha assessed as residual activity at 1 uM relative to control.

On to `COc1ccc(-c2nc3cc(-c4csc(C(=O)NCC(C)(C)C)c4)cnc3[nH]2)cc1`, for which the Activity in test [1] stood at 87%; in test [2], 100%; in test [3], 86%; in test [4], 105%; in test [5] it was 102%; in test [7] it was 68%. Also, the half-inhibitory concentration (IC50) (commonly the midpoint of a concentration-inhibition curve) in test [6] came to 497 nM.
`COc1ccc(-c2nc3cc(-c4csc(C(=O)NCCC(C)C)c4)cnc3[nH]2)cc1`: the Activity in test [1] worked out at 95%; in test [2] it was 90%; in test [3], 88%; in test [4], 102%; in test [5] it was 110%; in test [7], 67%. The IC50 in test [6] stood at 1750 nM.
Turning to `COc1ccc(-c2nc3cc(-c4csc(C(=O)NCC(C)C)c4)cnc3[nH]2)cc1`, the Activity in test [1] turned out to be 85%; in test [2], 88%; in test [3] it was 91%; in test [4], 103%; in test [5], 104%; in test [7], 69%. For the same compound, the half-maximal inhibitory concentration (IC50) in test [6] came to 273 nM.
